{"source": "ChEMBL document CHEMBL1147968", "about": "“Novel lbeta-methylcarbapenems having cyclic sulfonamide moieties: synthesis and evaluation of in vitro antibacterial activity” (2007)", "type_in_all_cases": "functional", "key": {"Staphylococcus aureus": {"test_system": "Staphylococcus aureus", "assay": "Antibacterial activity against Staphylococcus aureus 1218 after 18 to 24 hrs by agar dilution method", "method_in_brief": "(§1)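 MICs were determined by agar dilution on test agar. An overnight tryptosoy broth culture was diluted in the same broth to about 10⁶ cells/mL and spotted with an inoculating device onto agar containing serial twofold dilutions of compound. Plates were incubated at 37 °C for 18–20 h, and the MIC was the lowest concentration with no visible growth.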"}, "Staphylococcus": {"test_system": "Staphylococcus", "assay": "Antibacterial activity against coagulase negative Staphylococcus after 18 to 24 hrs by agar dilution method", "method_in_brief": "(§2)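 Agar dilution on test agar holding serial twofold dilutions of compound. Overnight tryptosoy broth cultures were diluted in the same broth to about 10⁶ cells/mL and spotted with an inoculating device. Plates were incubated at 37 °C for 18–20 h.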"}, "Enterococcus faecalis": {"test_system": "Enterococcus faecalis", "assay": "Antibacterial activity against Enterococcus faecalis 2347 after 18 to 24 hrs by agar dilution method", "method_in_brief": "as §1"}, "Streptococcus pyogenes": {"test_system": "Streptococcus pyogenes", "assay": "Antibacterial activity against Streptococcus pyogenes 9889 after 18 to 24 hrs by agar dilution method", "method_in_brief": "as §2"}, "Streptococcus agalactiae": {"test_system": "Streptococcus agalactiae", "assay": "Antibacterial activity against Streptococcus agalactiae 32 after 18 to 24 hrs by agar dilution method", "method_in_brief": "as §1"}, "Streptococcus pneumoniae": {"test_system": "Streptococcus pneumoniae", "assay": "Antibacterial activity against Streptococcus pneumoniae 0025 after 18 to 24 hrs by agar dilution method", "method_in_brief": "as §1"}, "Haemophilus influenzae": {"test_system": "Haemophilus influenzae", "assay": "Antibacterial activity against Haemophilus influenzae 1210 after 18 to 24 hrs by agar dilution method", "method_in_brief": "as §1"}, "Escherichia coli": {"test_system": "Escherichia coli", "assay": "Antibacterial activity against Escherichia coli 04 after 18 to 24 hrs by agar dilution method", "method_in_brief": "as §1"}, "Klebsiella pneumoniae": {"test_system": "Klebsiella pneumoniae", "assay": "Antibacterial activity against Klebsiella pneumoniae 523 after 18 to 24 hrs by agar dilution method", "method_in_brief": "as §1"}, "Citrobacter freundii": {"test_system": "Citrobacter freundii", "assay": "Antibacterial activity against Citrobacter freundii 323 after 18 to 24 hrs by agar dilution method", "method_in_brief": "as §1"}, "Enterobacter cloacae": {"test_system": "Enterobacter cloacae", "assay": "Antibacterial activity against Enterobacter cloacae 34 after 18 to 24 hrs by agar dilution method", "method_in_brief": "as §1"}, "Serratia marcescens": {"test_system": "Serratia marcescens", "assay": "Antibacterial activity against Serratia marcescens 3349 after 18 to 24 hrs by agar dilution method", "method_in_brief": "as §1"}, "Acinetobacter baumannii": {"test_system": "Acinetobacter baumannii", "assay": "Antibacterial activity against Acinetobacter baumannii 2289 after 18 to 24 hrs by agar dilution method", "method_in_brief": "as §1"}, "Pseudomonas aeruginosa": {"test_system": "Pseudomonas aeruginosa", "assay": "Antibacterial activity against Pseudomonas aeruginosa 5455 after 18 to 24 hrs by agar dilution method", "method_in_brief": "as §1"}}}
{"smiles": "C[C@@H](O)C1C(=O)N2C(C(=O)O)=C(S[C@@H]3CN[C@H](CN4CCCNS4(=O)=O)C3)[C@H](C)C12", "note": "(some centres undefined)", "values": [{"measurement": "MIC", "setting": "Staphylococcus aureus", "value": 6.25, "unit": "µg/mL"}, {"measurement": "MIC", "setting": "Staphylococcus", "value": 0.098, "unit": "µg/mL"}, {"measurement": "MIC", "setting": "Enterococcus faecalis", "value": 6.25, "unit": "µg/mL"}, {"measurement": "MIC", "setting": "Streptococcus pyogenes", "value": 0.01, "unit": "µg/mL"}, {"measurement": "MIC", "setting": "Streptococcus agalactiae", "value": 0.01, "unit": "µg/mL"}, {"measurement": "MIC", "setting": "Streptococcus pneumoniae", "value": 0.02, "unit": "µg/mL"}, {"measurement": "MIC", "setting": "Haemophilus influenzae", "value": 6.25, "unit": "µg/mL"}, {"measurement": "MIC", "setting": "Escherichia coli", "value": 0.049, "unit": "µg/mL"}, {"measurement": "MIC", "setting": "Klebsiella pneumoniae", "value": 0.049, "unit": "µg/mL"}, {"measurement": "MIC", "setting": "Citrobacter freundii", "value": 0.049, "unit": "µg/mL"}, {"measurement": "MIC", "setting": "Enterobacter cloacae", "value": 0.049, "unit": "µg/mL"}, {"measurement": "MIC", "setting": "Serratia marcescens", "value": 0.198, "unit": "µg/mL"}, {"measurement": "MIC", "setting": "Acinetobacter baumannii", "value": 6.25, "unit": "µg/mL"}, {"measurement": "MIC", "setting": "Pseudomonas aeruginosa", "value": 1.56, "unit": "µg/mL"}]}
